Experimental data taken from ChEMBL document CHEMBL5058577, “EUbOPEN Chemogenomics Library 2 (Multiplex)” (2022).

Tested on: Fibroblast
Assay: Multiplex assay against human fibroblast
Type: toxicity, cell-based
Summary of the method: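 Cells stained live at seeding with Hoechst33342, BioTracker Green Microtubule Cytoskeleton Dye, MitoTracker Red and Annexin V Alexa Fluor 680 were imaged on a CQ1 microscope at 37°C and 5% CO2 after compound addition. Their classification by CellPathfinder machine-learning gating ran from Hoechst high-intensity objects versus normal cells, to healthy, pyknosed or fragmented nuclei among normal cells, to mitotic or apoptotic among pyknosed cells. Tubulin, mitochondrial-mass and membrane-permeability phenotypes are per cents of healthy-nucleus cells.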

[1] = 12 h, 1 µM, compound concentration 1 uM, replicate 1
[2] = 12 h, 1 µM, compound concentration 1 uM, replicate 2
[3] = 12 h, 10 µM, compound concentration 10 uM, replicate 1
[4] = 12 h, 10 µM, compound concentration 10 uM, replicate 2
[5] = 24 h, 1 µM, compound concentration 1 uM, replicate 1
[6] = 24 h, 1 µM, compound concentration 1 uM, replicate 2
[7] = 24 h, 10 µM, compound concentration 10 uM, replicate 1
[8] = 24 h, 10 µM, compound concentration 10 uM, replicate 2
[9] = 48 h, 1 µM, compound concentration 1 uM, replicate 1
[10] = 48 h, 1 µM, compound concentration 1 uM, replicate 2
[11] = 48 h, 10 µM, compound concentration 10 uM, replicate 1
[12] = 48 h, 10 µM, compound concentration 10 uM, replicate 2

## COc1cc(C(=O)N(CCCc2ccccc2)Cc2ccc(CC(=O)O)cc2)cc(OC)c1C
[1]
  Population Apoptotic (%): 63%
  Population Fragmented Nuclei (%): 14%
  Population Healthy Nuclei (%): 73%
  Population Hoechst High Intensity Objects (%): 2%
  Population Membrane Permeable-Phenotype (%): 0%
  Population Mitochondria Different-Phenotype (%): 0%
  Population Mitotic Cells (%): 36%
  Population Normal (%): 97%
  Population Pyknosed Nuclei (%): 12%
  Population Tubulin-Different-Phenotype (%): 15%
  Total Cell Count: 160
[2]
  Population Apoptotic (%): 42%
  Population Fragmented Nuclei (%): 37%
  Population Healthy Nuclei (%): 45%
  Population Hoechst High Intensity Objects (%): 4%
  Population Membrane Permeable-Phenotype (%): 11%
  Population Mitochondria Different-Phenotype (%): 5%
  Population Mitotic Cells (%): 57%
  Population Normal (%): 95%
  Population Pyknosed Nuclei (%): 16%
  Population Tubulin-Different-Phenotype (%): 36%
  Total Cell Count: 176
[3]
  Population Apoptotic (%): 41%
  Population Fragmented Nuclei (%): 16%
  Population Healthy Nuclei (%): 70%
  Population Hoechst High Intensity Objects (%): 2%
  Population Membrane Permeable-Phenotype (%): 0%
  Population Mitochondria Different-Phenotype (%): 5%
  Population Mitotic Cells (%): 58%
  Population Normal (%): 97%
  Population Pyknosed Nuclei (%): 12%
  Population Tubulin-Different-Phenotype (%): 28%
  Total Cell Count: 197
[4]
  Population Apoptotic (%): 45%
  Population Fragmented Nuclei (%): 25%
  Population Healthy Nuclei (%): 61%
  Population Hoechst High Intensity Objects (%): 4%
  Population Membrane Permeable-Phenotype (%): 7%
  Population Mitochondria Different-Phenotype (%): 4%
  Population Mitotic Cells (%): 54%
  Population Normal (%): 95%
  Population Pyknosed Nuclei (%): 13%
  Population Tubulin-Different-Phenotype (%): 47%
  Total Cell Count: 181
[5]
  Population Apoptotic (%): 68%
  Population Fragmented Nuclei (%): 11%
  Population Healthy Nuclei (%): 77%
  Population Hoechst High Intensity Objects (%): 1%
  Population Membrane Permeable-Phenotype (%): 0%
  Population Mitochondria Different-Phenotype (%): 0%
  Population Mitotic Cells (%): 31%
  Population Normal (%): 98%
  Population Pyknosed Nuclei (%): 10%
  Population Tubulin-Different-Phenotype (%): 13%
  Total Cell Count: 156
[6]
  Population Apoptotic (%): 52%
  Population Fragmented Nuclei (%): 44%
  Population Healthy Nuclei (%): 41%
  Population Hoechst High Intensity Objects (%): 4%
  Population Membrane Permeable-Phenotype (%): 1%
  Population Mitochondria Different-Phenotype (%): 6%
  Population Mitotic Cells (%): 48%
  Population Normal (%): 95%
  Population Pyknosed Nuclei (%): 13%
  Population Tubulin-Different-Phenotype (%): 28%
  Total Cell Count: 189
[7]
  Population Apoptotic (%): 55%
  Population Fragmented Nuclei (%): 12%
  Population Healthy Nuclei (%): 76%
  Population Hoechst High Intensity Objects (%): 1%
  Population Membrane Permeable-Phenotype (%): 1%
  Population Mitochondria Different-Phenotype (%): 6%
  Population Mitotic Cells (%): 45%
  Population Normal (%): 98%
  Population Pyknosed Nuclei (%): 10%
  Population Tubulin-Different-Phenotype (%): 25%
  Total Cell Count: 192
[8]
  Population Apoptotic (%): 40%
  Population Fragmented Nuclei (%): 25%
  Population Healthy Nuclei (%): 61%
  Population Hoechst High Intensity Objects (%): 4%
  Population Membrane Permeable-Phenotype (%): 5%
  Population Mitochondria Different-Phenotype (%): 0%
  Population Mitotic Cells (%): 59%
  Population Normal (%): 96%
  Population Pyknosed Nuclei (%): 13%
  Population Tubulin-Different-Phenotype (%): 41%
  Total Cell Count: 175
[9]
  Population Apoptotic (%): 90%
  Population Fragmented Nuclei (%): 21%
  Population Healthy Nuclei (%): 72%
  Population Hoechst High Intensity Objects (%): 1%
  Population Membrane Permeable-Phenotype (%): 0%
  Population Mitochondria Different-Phenotype (%): 0%
  Population Mitotic Cells (%): 10%
  Population Normal (%): 98%
  Population Pyknosed Nuclei (%): 6%
  Population Tubulin-Different-Phenotype (%): 17%
  Total Cell Count: 168
[10]
  Population Apoptotic (%): 52%
  Population Fragmented Nuclei (%): 50%
  Population Healthy Nuclei (%): 41%
  Population Hoechst High Intensity Objects (%): 2%
  Population Membrane Permeable-Phenotype (%): 3%
  Population Mitochondria Different-Phenotype (%): 9%
  Population Mitotic Cells (%): 47%
  Population Normal (%): 97%
  Population Pyknosed Nuclei (%): 8%
  Population Tubulin-Different-Phenotype (%): 40%
  Total Cell Count: 211
[11]
  Population Apoptotic (%): 77%
  Population Fragmented Nuclei (%): 25%
  Population Healthy Nuclei (%): 65%
  Population Hoechst High Intensity Objects (%): 2%
  Population Membrane Permeable-Phenotype (%): 1%
  Population Mitochondria Different-Phenotype (%): 5%
  Population Mitotic Cells (%): 22%
  Population Normal (%): 97%
  Population Pyknosed Nuclei (%): 9%
  Population Tubulin-Different-Phenotype (%): 32%
  Total Cell Count: 195
[12]
  Population Apoptotic (%): 58%
  Population Fragmented Nuclei (%): 38%
  Population Healthy Nuclei (%): 54%
  Population Hoechst High Intensity Objects (%): 5%
  Population Membrane Permeable-Phenotype (%): 5%
  Population Mitochondria Different-Phenotype (%): 3%
  Population Mitotic Cells (%): 41%
  Population Normal (%): 94%
  Population Pyknosed Nuclei (%): 6%
  Population Tubulin-Different-Phenotype (%): 46%
  Total Cell Count: 187

## Cl.Clc1ccc2nsnc2c1NC1=NCCN1 [TIZANIDINE HYDROCHLORIDE]
[1]
  Population Apoptotic (%): 38%
  Population Fragmented Nuclei (%): 10%
  Population Healthy Nuclei (%): 72%
  Population Hoechst High Intensity Objects (%): 3%
  Population Membrane Permeable-Phenotype (%): 0%
  Population Mitochondria Different-Phenotype (%): 4%
  Population Mitotic Cells (%): 61%
  Population Normal (%): 96%
  Population Pyknosed Nuclei (%): 17%
  Population Tubulin-Different-Phenotype (%): 21%
  Total Cell Count: 155
[2]
  Population Apoptotic (%): 33%
  Population Fragmented Nuclei (%): 24%
  Population Healthy Nuclei (%): 49%
  Population Hoechst High Intensity Objects (%): 4%
  Population Membrane Permeable-Phenotype (%): 5%
  Population Mitochondria Different-Phenotype (%): 5%
  Population Mitotic Cells (%): 66%
  Population Normal (%): 95%
  Population Pyknosed Nuclei (%): 25%
  Population Tubulin-Different-Phenotype (%): 50%
  Total Cell Count: 182
[3]
  Population Apoptotic (%): 36%
  Population Fragmented Nuclei (%): 18%
  Population Healthy Nuclei (%): 60%
  Population Hoechst High Intensity Objects (%): 4%
  Population Membrane Permeable-Phenotype (%): 0%
  Population Mitochondria Different-Phenotype (%): 8%
  Population Mitotic Cells (%): 64%
  Population Normal (%): 95%
  Population Pyknosed Nuclei (%): 20%
  Population Tubulin-Different-Phenotype (%): 29%
  Total Cell Count: 129
[4]
  Population Apoptotic (%): 21%
  Population Fragmented Nuclei (%): 24%
  Population Healthy Nuclei (%): 45%
  Population Membrane Permeable-Phenotype (%): 7%
  Population Mitochondria Different-Phenotype (%): 7%
  Population Mitotic Cells (%): 78%
  Population Pyknosed Nuclei (%): 29%
  Population Tubulin-Different-Phenotype (%): 33%
  Total Cell Count: 143
[5]
  Population Apoptotic (%): 52%
  Population Fragmented Nuclei (%): 6%
  Population Healthy Nuclei (%): 76%
  Population Hoechst High Intensity Objects (%): 2%
  Population Membrane Permeable-Phenotype (%): 0%
  Population Mitochondria Different-Phenotype (%): 0%
  Population Mitotic Cells (%): 47%
  Population Normal (%): 97%
  Population Pyknosed Nuclei (%): 16%
  Population Tubulin-Different-Phenotype (%): 16%
  Total Cell Count: 146
[6]
  Population Apoptotic (%): 42%
  Population Fragmented Nuclei (%): 26%
  Population Healthy Nuclei (%): 49%
  Population Hoechst High Intensity Objects (%): 4%
  Population Membrane Permeable-Phenotype (%): 9%
  Population Mitochondria Different-Phenotype (%): 4%
  Population Mitotic Cells (%): 57%
  Population Normal (%): 95%
  Population Pyknosed Nuclei (%): 24%
  Population Tubulin-Different-Phenotype (%): 50%
  Total Cell Count: 182
[7]
  Population Apoptotic (%): 45%
  Population Fragmented Nuclei (%): 19%
  Population Healthy Nuclei (%): 60%
  Population Hoechst High Intensity Objects (%): 1%
  Population Membrane Permeable-Phenotype (%): 0%
  Population Mitochondria Different-Phenotype (%): 5%
  Population Mitotic Cells (%): 54%
  Population Normal (%): 98%
  Population Pyknosed Nuclei (%): 20%
  Population Tubulin-Different-Phenotype (%): 20%
  Total Cell Count: 122
[8]
  Population Apoptotic (%): 47%
  Population Healthy Nuclei (%): 48%
  Population Hoechst High Intensity Objects (%): 2%
  Population Membrane Permeable-Phenotype (%): 9%
  Population Mitochondria Different-Phenotype (%): 6%
  Population Mitotic Cells (%): 52%
  Population Normal (%): 97%
  Population Pyknosed Nuclei (%): 32%
  Population Tubulin-Different-Phenotype (%): 34%
  Total Cell Count: 135
[9]
  Population Apoptotic (%): 47%
  Population Fragmented Nuclei (%): 17%
  Population Healthy Nuclei (%): 71%
  Population Hoechst High Intensity Objects (%): 2%
  Population Membrane Permeable-Phenotype (%): 2%
  Population Mitochondria Different-Phenotype (%): 1%
  Population Mitotic Cells (%): 52%
  Population Normal (%): 97%
  Population Pyknosed Nuclei (%): 10%
  Population Tubulin-Different-Phenotype (%): 19%
  Total Cell Count: 167
[10]
  Population Apoptotic (%): 55%
  Population Fragmented Nuclei (%): 29%
  Population Healthy Nuclei (%): 47%
  Population Hoechst High Intensity Objects (%): 6%
  Population Membrane Permeable-Phenotype (%): 6%
  Population Mitochondria Different-Phenotype (%): 8%
  Population Mitotic Cells (%): 44%
  Population Normal (%): 93%
  Population Pyknosed Nuclei (%): 23%
  Population Tubulin-Different-Phenotype (%): 56%
  Total Cell Count: 166
[11]
  Population Apoptotic (%): 69%
  Population Fragmented Nuclei (%): 26%
  Population Healthy Nuclei (%): 56%
  Population Hoechst High Intensity Objects (%): 2%
  Population Membrane Permeable-Phenotype (%): 0%
  Population Mitochondria Different-Phenotype (%): 5%
  Population Mitotic Cells (%): 30%
  Population Normal (%): 97%
  Population Pyknosed Nuclei (%): 17%
  Population Tubulin-Different-Phenotype (%): 26%
  Total Cell Count: 133
[12]
  Population Apoptotic (%): 63%
  Population Fragmented Nuclei (%): 35%
  Population Healthy Nuclei (%): 42%
  Population Membrane Permeable-Phenotype (%): 6%
  Population Mitochondria Different-Phenotype (%): 11%
  Population Mitotic Cells (%): 36%
  Population Pyknosed Nuclei (%): 21%
  Population Tubulin-Different-Phenotype (%): 44%
  Total Cell Count: 141
